Measured values gathered from unrelated publications.
Observed: cell growth or viability

SMILES | cell line | method | time | IC50 [µM]
C[C@H](NC(=O)c1cccc2ccccc12)C(=O)Nc1ccccc1Oc1ccccc1 | SK-N-FI |  |  | 3
CN(C)C/C=C/C(=O)Nc1cc2c(Nc3ccc(F)c(Cl)c3)ncnc2cc1O[C@H]1CCOC1 | SW620/AD300 | MTT | 72 h | 4.3
CNc1ncc2cc(-c3ccc(-c4cccc(C)n4)cc3Cl)c(=O)n(C[C@H]3OC[C@H](N)CO3)c2n1 | BXPC-3 | MTT | 24 h | 20.3
COc1cc([C@@H]2c3cc4c(cc3[C@@H](O[C@@H]3O[C@@H]5CO[C@@H](C)O[C@H]5[C@H](O)[C@H]3O)[C@H]3COC(=O)[C@H]23)OCO4)cc(OC)c1O | DLD-1 | fluorescence | 48 h | 1.3
CC(C)C[C@H](NC(=O)[C@H](Cc1ccccc1)NC(=O)c1cnccn1)B(O)O | SK-N-FI | ATP luminescence |  | 0.013
Cc1nc(Nc2ncc(C(=O)Nc3c(C)cccc3Cl)s2)cc(N2CCN(CCO)CC2)n1 | BXPC-3 | MTT |  | 0.046
CCC[C@H](Nc1nc(-c2ccc(NC(=O)NCC)c(OC)c2)ncc1C)c1cccnc1 | BXPC-3 | fluorescence | 72 h | 0.0371
CN(C)CCCN1c2ccccc2Sc2ccc(Cl)cc21 | human Hepatocyte |  |  | 26
COc1cc(Nc2nccc(-c3cnn4nc(OC)ccc34)n2)cc(C(F)(F)F)c1 | DLD-1 | ATP luminescence |  | 0.53
C[C@H]1[C@H](C)CC[C@]2(C(=O)O)CC[C@]3(C)C(=CC[C@@H]4[C@@]5(C)CC[C@H](O)C(C)(C)[C@@H]5CC[C@]43C)[C@H]12 | DLD-1 |  | 48 h | 13
CCN1C(=O)N(c2c(F)c(OC)cc(OC)c2F)Cc2cnc3[nH]c(CN4CCOCC4)cc3c21 | MFE-296 | ATP luminescence | 96 h | 0.056
Cc1nc(-c2cn3c(n2)-c2ccc(-c4cnn(C(C)(C)C(N)=O)c4)cc2OCC3)n(C(C)C)n1 | SW48 | ATP luminescence | 96 h | 0.0215
CCN(CC)CCCC(C)Nc1cnc(C(=O)Nc2cc(F)cc3cccnc23)cn1 (centres unmarked) | BXPC-3 | MTT |  | 7.3
Cc1cnc(NC2CCOCC2)nc1-n1cnc(C(=O)NC(CN)c2cc(F)cc(Cl)c2)c1 (centres unmarked) | U-2973 | MTS |  | 0.3
